SENP1 inh = human SENP1 catalytic domain inhibitors, primary screen, biochemical, FRET, uHTS. recombinant SENP1 catalytic domain, CyPet-SUMO1-YPet FRET cleavage. inhibition, % at 10 µM. Sentrin-specific protease 1 (Homo sapiens), Q9P0U3. actives 0.21% (n = 360,000);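 active = inhibition at least 30% at 10 µM, raw YFP signal under a set limit, fluorescence ratio 0.5 to 1.5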;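 also: 0% = enzyme with DMSO and 100% = no enzyme wells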
Target sequence (Q9P0U3 419-644 limits assumed): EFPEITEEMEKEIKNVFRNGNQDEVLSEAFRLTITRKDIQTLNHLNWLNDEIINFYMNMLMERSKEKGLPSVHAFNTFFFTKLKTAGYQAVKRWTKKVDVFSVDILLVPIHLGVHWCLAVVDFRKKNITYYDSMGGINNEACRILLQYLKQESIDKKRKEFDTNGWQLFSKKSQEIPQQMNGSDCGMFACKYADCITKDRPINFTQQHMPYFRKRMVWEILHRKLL
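Material – human SENP1 catalytic domain · Input – SENP1 enzyme, 20 pM final · Compound dosing – single concentration of 10 µM compound, 0.5% DMSO final · Timing – enzyme reaction for 50 min at room temperature, dark · Measured by – FRET fluorescence in CFP and YFP emission channels · Control set – no-enzyme wells low, DMSO-plus-enzyme wells high control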
M18AAP inhibitor = PfM18AAP inhibitors, malaria aminopeptidase, primary screen, biochemical, QFRET, recombinant enzyme. H-Glu-NHMec fluorogenic cleavage. inhibition, % at 7.35 µM. actives 1.2% (n = 290,000);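 active = inhibition above the campaign mean inhibition over all tested compounds plus 3 SD, cut at about 28% in these data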;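 also: 0% = plate median of test compound wells and 100% = 2 mM ZnCl2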
HDAC3 inhib = HDAC3 deacetylase inhibitors, primary screen, biochemical, fluorescence, cell-free homogeneous; Histone deacetylase 3 (Homo sapiens), O15379; inhibition, % at 8.3 µM; actives 0.15% (n = 320,000); recombinant HDAC3, fluorogenic peptide/trypsin coupled; in the data active = inhibition above about 26%, passing the limit was not always enough; inconclusive = no clear call, values can overlap the other calls
Target sequence (O15379 whole entry, looked up): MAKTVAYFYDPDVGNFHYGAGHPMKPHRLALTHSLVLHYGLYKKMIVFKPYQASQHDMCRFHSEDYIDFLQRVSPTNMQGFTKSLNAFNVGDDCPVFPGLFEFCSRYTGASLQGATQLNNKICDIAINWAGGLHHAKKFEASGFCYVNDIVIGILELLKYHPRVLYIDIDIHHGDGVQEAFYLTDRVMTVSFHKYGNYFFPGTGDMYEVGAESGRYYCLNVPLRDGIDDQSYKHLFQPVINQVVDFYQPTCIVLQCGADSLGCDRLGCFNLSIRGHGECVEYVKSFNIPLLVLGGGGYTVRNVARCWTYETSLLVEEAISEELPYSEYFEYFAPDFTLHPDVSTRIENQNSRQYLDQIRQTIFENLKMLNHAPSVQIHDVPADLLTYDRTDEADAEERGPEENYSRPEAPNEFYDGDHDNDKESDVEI
AHR activator = AHR activators, primary screen, cell-based, luminescence, luciferase reporter, human. AHR-responsive luciferase reporter cells. activation, % at 5 µM. Aryl hydrocarbon receptor (Homo sapiens), P35869. AID 2796, 2010. actives 2.5% (n = 320,000); in the data active = activation above about 47%;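 also: 0% = vehicle wells and 100% = reference agonist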
FXN GAA850 act = FXN promoter activators, primary screen, cell-based, luciferase luminescence, HEK293 lucGAA850; HEK293 lucGAA850 FXN promoter luciferase reporter, 24 h; percent of 10 µM SAHA response; activation, % at 6 µM; actives 0.56% (n = 360,000);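 active = activation above the average of all compounds screened plus 3 SD, cutoff fixed separately per campaign, cut at about 7.5% in these data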;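 also: 0% = DMSO wells and 100% = 10 µM SAHA wells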
Fh CTSL1 inh = Fasciola hepatica cathepsin L1 inhibitors, primary screen, counter-screen for PFM18AAP inhibitor project, biochemical, QFRET, fluorogenic peptide substrate | actives 0.49% (n = 300,000) | recombinant F. hepatica cathepsin L1, Z-Leu-Arg-MCA fluorescence | AID 1906, 2009 | inhibition, % at 5.96 µM;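 active = inhibition above the mean of all tested compounds plus 3 SD, set per screening campaign, cut at about 17% in these data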;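 also: 0% = plate median of test compound wells and 100% = 1 µM Z-Phe-Ala-diazomethylketone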
SENP1 inh conf = human SENP1 catalytic domain inhibitors, confirmation, biochemical, FRET endpoint, single concentration. recombinant SENP1, CyPet-SUMO1-YPet FRET cleavage. actives 34% (n = 520). inhibition, % at 10 µM. shares compounds with SENP1 inh. AID 651678, 2012; in the data active = inhibition mostly above about 35%, no sharp cut-off; inactive = mostly below about 32%;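 also: 0% = enzyme with DMSO and 100% = no enzyme control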
SENP1 kin conf = human SENP1 catalytic domain inhibitors, confirmation, biochemical, kinetic FRET, single concentration; recombinant SENP1, CyPet-SUMO1-YPet FRET kinetic cleavage; actives 26% (n = 520); inhibition, % at 10 µM; shares compounds with SENP1 inh; in the data active = inhibition mostly above about 32%, no sharp cut-off; inactive = mostly below about 29%;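 also: 0% = DMSO with enzyme and 100% = no enzyme substrate only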
* = called active by the depositor; ? = inconclusive; nt = not tested or not shown. Sampled rows, rich in hits. Any-hit rate of the full collection: about 4.2%.

SMILES | SENP1 inh | M18AAP inhibitor | HDAC3 inhib | AHR activator | FXN GAA850 act | Fh CTSL1 inh | SENP1 inh conf | SENP1 kin conf
O=[N+]([O-])c1ccc(Nc2ccccc2O)c([N+](=O)[O-])c1 | 50* | nt | nt | nt | 2 | nt | 31 | 17
Cc1ccnc(Nc2nc(-c3sc(C)nc3C)cs2)c1 | 1 | nt | 10 | 3 | 4 | 2 | nt | nt
O=C(C[C@H]1C(=O)N(CCc2ccccc2)C[C@@H]1c1ccccc1)Nc1ccccc1 | -2 | nt | nt | nt | 0 | nt | nt | nt
CC(NS(=O)(=O)c1ccc2c(c1)oc(=O)n2C)c1ccccc1 (centres undefined) | 34* | 2 | -4 | 7 | 1 | 0 | 12 | 15
CCCN(CCC)C(=O)Cn1c(=O)c2sccc2n2c(=S)sc(-c3ccccc3)c12 | 66* | -1 | 5 | 2 | 0 | -3 | 47* | 30
O=C(NCc1ccc(Cl)c(Cl)c1)c1cc(C2CCCCN2C(=O)OCCF)on1 (centres undefined) | 4 | nt | nt | nt | 0 | nt | nt | nt
COc1ccccc1NC(=O)c1ccc(Br)o1 | 2 | -7 | -2 | 33 | 1 | -5 | nt | nt
CCCCC(=O)OCC(=O)C1(O)Cc2c(O)c3c(c(O)c2C(OC2CC(NC(=O)C(F)(F)F)C(O)C(C)O2)C1)C(=O)c1c(OC)cccc1C3=O (centres undefined) | 95* | nt | nt | nt | -6 | nt | 27 | 12
COC12CC(=O)C(C(C)=O)=C(O)C1(C)c1c(O)c(C)c(O)c(C(C)=O)c1O2 (centres undefined) | 33* | nt | nt | nt | -2 | nt | 32 | 18
O=[N+]([O-])c1ccc(-c2cn3c(n2)SCC3)cc1 | 31* | nt | 5 | -1 | 0 | -1 | 9 | 9
O=C1C=C(c2cccc(Cl)c2O)C[C@@H](c2ccc(Cl)cc2)C1 | 58* | nt | 9 | 9 | 0 | nt | 99* | 76*
Nc1nc2c3ccccc3nc(Cc3ccccc3)n2n1 | 1 | -3 | 4 | 1 | 3 | 0 | nt | nt
O=C(CN1CCSC1=NCc1ccccc1)c1ccc(Cl)c(Cl)c1 | 40* | -4 | -3 | 2 | 3 | 3 | -13 | -5
Cc1cc(C)n2nc(SCC(=O)N3CCC(C)CC3)nc2n1 | 1 | nt | -2 | 3 | 3 | nt | nt | nt
C=CC(=O)Nc1sc2c(c1C(N)=O)CCCC2 | -3 | nt | -6 | -2 | -1 | 1 | nt | nt
C=CCOc1c(Br)cc(/C=C2\SC(=Nc3ccccc3)NC2=O)cc1OC | 42* | -8 | 7 | nt | 1 | nt | 25 | 20
O=C(N/N=C/c1ccc(N2CCOCC2)cc1)c1ccc(O)cc1 | 34* | 12 | 1 | 12 | 0 | 3 | 25 | 17
CCOC(=O)c1c(=O)n(O)c2ccc(C)cc2[n+]1[O-] | 47* | 6 | 3 | 2 | -1 | 1 | 10 | 9
Cc1cc(NCCCn2ccnc2)n2nc(-c3ccc(F)cc3)cc2n1 | -18 | -2 | 0 | 47 | 0 | -3 | nt | nt
CCOc1cc(Br)cc(/C=C2\SC(=Nc3ccccc3)NC2=O)c1O | 35* | 7 | 11 | 8 | 1 | -1 | 69* | 45*
CC(=O)Nc1cc(-c2ccc(N3CCN(C)CC3)cc2)cn2c(-c3ccccc3)cnc12 | 48* | nt | nt | nt | -1 | nt | 39* | 28
COc1ccc2c(C)cc(SCC(=O)N3CCOCC3)nc2c1 | 67* | 4 | 8 | 24 | 0 | 2 | 50* | 36*
COc1cc(-c2cc(C(=O)O)c3cc4ccccc4cc3n2)cc(OC)c1OC | 1 | nt | nt | nt | 0 | nt | nt | nt
CCCCn1nnnc1C(c1ccccc1)N1CCN(C(=O)c2ccco2)CC1 (centres undefined) | -1 | nt | nt | nt | nt | nt | nt | nt
CC(=O)Oc1ccc(/C=C/c2nc3ccccc3c(=O)o2)cc1 | 52* | 3 | 1 | 11 | 1 | -8 | -33 | -22
SMILES | SENP1 inh | M18AAP inhibitor | HDAC3 inhib | AHR activator | FXN GAA850 act | Fh CTSL1 inh | SENP1 inh conf | SENP1 kin conf
Nc1cc([N+](=O)[O-])ccc1Nc1ccccc1 | 56* | 12 | 10 | 2 | 4 | 2 | 39* | 15
COc1ccc(-c2c(O)c(C#N)c(-c3ccccc3)n(-c3ccc(OC)cc3)c2=O)cc1 | 78* | 3 | 3 | 4 | -2 | -3 | 2 | 5
COc1cc(/C=C(\C#N)c2nc3ccc(C)cc3[nH]2)cc([N+](=O)[O-])c1O | -24 | -1 | nt | nt | 4 | nt | nt | nt
CCOC(=O)c1oc2cccc(O)c2c1C | 1 | 6 | -20 | -4 | 2 | 3 | nt | nt
CCOC(=O)c1sc2cc([N+](=O)[O-])cc(SCCO)c2c1N | 50* | -1 | 3 | 26 | 1 | -3 | 20 | 12
Nc1nnc(-c2ccc(F)cc2)s1 | -9 | -1 | 1 | 3 | 3 | 5 | nt | nt
CCOC(=O)c1[nH]cnc1C(=O)Nc1cccc(OC)c1 | 2 | -7 | -2 | 2 | 1 | -4 | nt | nt
N#CCSc1ccccc1NC(=O)CN1C(=O)C(=O)N(Cc2ccccc2)C1=O | 38* | nt | ? | 18 | 1 | nt | 14 | 11
CC(=O)Oc1ccc(C(=O)Cc2ccc3ccccc3n2)c(O)c1C | 49* | 6 | 14 | 2 | 4 | -2 | 25 | 19
CN(C)c1ccc(/C=N/NC(=O)c2cccc(C(=O)N/N=C/c3ccc(N(C)C)cc3)n2)cc1 | 38* | 2 | -2 | 9 | 4 | 7 | -1 | 10
Cc1ccc(O)c(-c2cc(-c3ccccc3F)[nH]n2)c1 | 0 | 5 | 14 | 27 | 5 | 3 | nt | nt
Cc1cc2nc(-c3ccc(C#N)cc3)c(Cc3ccsc3)n2c(C)c1Br | 10 | nt | nt | nt | nt | nt | nt | nt
CCOC(=O)N1CCN(C(=O)c2ccc3c(c2)N(Cc2cc(C)ccc2C)C(=O)c2ccccc2S3=O)CC1 (centres undefined) | 1 | 6 | 3 | 2 | -6 | 3 | nt | nt
CC(C)n1nnnc1C1c2ccccc2C(=O)N1Cc1cccnc1 (centres undefined) | 0 | nt | nt | nt | nt | nt | nt | nt
O=C(NC(=S)Nn1cnnc1)c1ccccc1 | 3 | nt | -3 | -4 | 0 | 0 | nt | nt
COc1ccc(NC(=O)CC#N)cc1OC | 53* | -6 | -1 | 3 | -1 | -2 | -4 | 1
COc1cc(/C=C2\SC(=S)N(CCC(=O)NCCc3ccccc3)C2=O)cc(OC)c1OC | 35* | 1 | 1 | -1 | 1 | 2 | 13 | 16

Assay outcomes deposited in PubChem BioAssay by several laboratories.
